Data as given in ChEMBL document CHEMBL1149140, “Orally bioavailable competitive CCR5 antagonists” (J Med Chem, 2004).

Tests used:
[1] = target: T1, C-C chemokine receptor type 5 (Homo sapiens, UniProt P51681); experiment: Antagonistic activity against human C-C chemokine receptor type 5.; type: functional
Summary of the method: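 SPA radioligand binding using membranes from CHO cells transfected with human or cynomolgus CCR5. Buffer was 50 mM HEPES, 6 mM CaCl2, 12 mM MgCl2, 100 mM NaCl and 0.5% BSA. Incubated 2 h shaking at room temperature. Nonspecific binding defined with 100 nM unlabeled MIP-1α. IC50 reported.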

[2] = target: T1, C-C chemokine receptor type 5; experiment: Rises in intracellular [Ca2+] levels by using [Ca2+] sensitive Fluo4 dye in C-C chemokine receptor type 5-transfected CHO cells.; type: functional, cell-based
Summary of the method: (§1)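 CCR5-transfected CHO cells were loaded with 4 µM Fluo4 for 1 h at 37 °C (HBSS, 20 mM HEPES pH 7.4, 0.1% BSA, 2.5 mM probenecid), then washed. Compound preincubated 2 h at room temperature. Baseline read 20 s on FLIPR, then MIP-1α added (final 10 nM) and recorded 3 min. IC50 from concentration-dependent reduction of Fmax−Fmin.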

[3] = Cmax in monkeys at a dose of […] mg/kg; type: ADME, organism-based; details: simiiformes, in vivo, 1 mg/kg
[4] = Cmax in rats at a dose of […] mg/kg; type: ADME, organism-based; details: rat, in vivo, 1 mg/kg
[5] = AUC in monkeys at a dose of […] mg/kg; type: ADME, organism-based, Plasma; details: simiiformes, in vivo, 1 mg/kg
[6] = test system: Rattus norvegicus; experiment: AUC in rats at a dose of […] mg/kg; type: ADME, organism-based, Plasma; details: in vivo, 1 mg/kg
[7] = Mean residence time was determined; type: ADME, organism-based; details: in vivo
[8] = Mean residence time in monkeys; type: ADME, organism-based; details: simiiformes, in vivo
[9] = Oral bioavailability; type: ADME, organism-based; details: eutheria, in vivo
[10] = Oral bioavailability in rat; type: ADME, organism-based; details: in vivo
[11] = Tmax in monkeys; type: ADME; details: simiiformes, in vivo
[12] = (§2) Compound was evaluated for rises in intracellular [Ca2+] levels pre-incubation at 2.5 min in [Ca2+] Mobilization Assay; type: functional, cell-based
Summary of the method: (§3)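 Fluo4-loaded CCR5-transfected CHO cells on FLIPR. Baseline read 20 s, then compound added and monitored 2.5 min, then MIP-1α agonist (final 10 nM) added and fluorescence recorded 3 min. IC50 from inhibition of the MIP-1α-induced fluorescence rise.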

[13] = Compound was evaluated for rises in intracellular [Ca2+] levels pre-incubation at 2 hr in [Ca2+] Mobilization Assay; type: functional, cell-based; summary of the method: as §1
[14] = Mean residence time in rat; type: ADME, organism-based; details: in vivo
[15] = Compound was evaluated for rises in intracellular [Ca2+] levels by using [Ca2+] sensitive Fluo4 dye in CCR5-transfected CHO cells; type: functional, cell-based; summary of the method: as §1
[16] = Tmax in rats; type: ADME, organism-based; details: rat, in vivo
[17] = target: CCR5 (Macaca fascicularis); experiment: Antagonistic activity against cynomolgus monkey C-C chemokine receptor type 5
[18] = species on record: Homo sapiens; experiment: as §2; type: functional, organism-based; summary of the method: as §3
[19] = Mean residence time in rats; type: ADME, organism-based; details: rat, in vivo

T1 sequence (P51681 whole entry): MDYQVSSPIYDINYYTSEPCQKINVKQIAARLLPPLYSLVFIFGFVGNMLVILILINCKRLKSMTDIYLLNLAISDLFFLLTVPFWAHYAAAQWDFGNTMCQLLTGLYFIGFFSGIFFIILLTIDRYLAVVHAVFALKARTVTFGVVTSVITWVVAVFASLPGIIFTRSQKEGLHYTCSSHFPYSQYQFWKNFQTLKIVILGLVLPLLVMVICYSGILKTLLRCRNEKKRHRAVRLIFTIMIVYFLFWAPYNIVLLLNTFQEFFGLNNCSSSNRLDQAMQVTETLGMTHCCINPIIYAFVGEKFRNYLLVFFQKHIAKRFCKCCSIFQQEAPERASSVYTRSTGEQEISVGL

Cc1cccc(C)c1C(=O)N1CCC(C)(N2CCC(Nc3cccc4ccn(C)c34)CC2)CC1
IC50 [1]: 102 nM
IC50 [2]: 2170 nM

Cc1cccc(C)c1C(=O)N1CCC(C)(N2CCC(N(Cc3ccccc3)c3ccccc3)CC2)CC1
Cmax [3]: 7 ng/mL
Cmax [4]: 90 ng/mL
AUG [5]: 33 ng·h/mL
AUG [6]: 569 ng·h/mL
MRT [7]: 8.9 h
MRT [8]: 4.1 h
bioavailability [9]: 4%
bioavailability [10]: 85%
Tmax [11]: 0.5 h
IC50 [12]: 200 nM

CN(C)C(=O)c1ccccc1C(=O)N1CCC(C)(N2CCC(N(c3ccccc3)c3ccccc3)CC2)CC1
IC50 [1]: > 100 nM

Cc1cccc(C)c1C(=O)N1CCC(C)(N2CCC(N(Cc3ccccc3)Cc3ccccc3)CC2)CC1
IC50 [1]: 75 nM

Cc1cc[n+]([O-])c(C)c1C(=O)N1CCC(C)(N2CCC(N(Cc3ccccc3C#N)c3ccccc3)CC2)CC1
IC50 [1]: 80 nM
IC50 [2]: > 3000 nM

CC1(N2CCC(N(c3ccccc3)c3ccccc3)CC2)CCN(C(=O)C2CCCCC2)CC1
IC50 [1]: 408 nM
IC50 [2]: 580 nM

Cc1cc[n+]([O-])c(C)c1C(=O)N1CCC(C)(N2CCC(N(c3ccccc3)c3ccccc3)CC2)CC1
IC50 [1]: 3.3 nM
IC50 [2]: 16 nM
IC50 [12]: 33 nM
IC50 [13]: 16 nM

Cc1nc[n+]([O-])c(C)c1C(=O)N1CCC(C)(N2CCC(N(c3ccccc3)c3ccccc3)CC2)CC1
Cmax [3]: 91 ng/mL
Cmax [4]: 91 ng/mL
AUG [5]: 1550 ng·h/mL
AUG [6]: 1030 ng·h/mL
MRT [7]: 6 h
MRT [8]: 5.1 h
bioavailability [9]: 58%
bioavailability [10]: 94%

Cc1cc[n+]([O-])c(C)c1C(=O)N1CCC(N2CCC(N(c3ccccc3)c3ccccc3)CC2)CC1
IC50 [1]: 9 nM
IC50 [2]: 127 nM

COc1cccc(OC)c1C(=O)N1CCC(C)(N2CCC(N(c3ccccc3)c3ccccc3)CC2)CC1
IC50 [1]: 42 nM

Cc1ccnc(C)c1C(=O)N1CCC(C)(N2CCC(N(c3ccccc3)c3ccccc3)CC2)CC1
IC50 [12]: 114 nM

Cc1cccc(C)c1C(=O)N1CCC(C)(N2CCC(Nc3ccc(C(F)(F)F)cc3)CC2)CC1
IC50 [1]: 0.8 nM
IC50 [2]: 27.3 nM

Cc1ccccc1C(=O)N1CCC(C)(N2CCC(N(c3ccccc3)c3ccccc3)CC2)CC1
IC50 [1]: 7.8 nM
IC50 [2]: 67 nM

Cc1cccc(C)c1C(=O)N1CCC(C)(N2CCC(Nc3ccc(-c4ccccc4)cc3)CC2)CC1
IC50 [1]: 460 nM

CC1(N2CCC(N(c3ccccc3)c3ccccc3)CC2)CCN(C(=O)c2cccc3ccccc23)CC1
Cmax [3]: 70 ng/mL
AUG [6]: 518 ng·h/mL
MRT [14]: 14.4 h
bioavailability [10]: 100%
IC50 [12]: 610 nM
IC50 [13]: 29 nM
IC50 [15]: 29.4 nM

COc1cc(CN(c2ccccc2)C2CCN(C3(C)CCN(C(=O)c4c(C)cc[n+]([O-])c4C)CC3)CC2)cc(OC)c1OC
IC50 [1]: > 1000 nM

Cc1cccc(C)c1C(=O)N1CCC(C)(N2CCC(NCc3ccccc3)CC2)CC1
IC50 [1]: > 1000 nM
IC50 [2]: > 1000 nM

Cc1cccc(C)c1C(=O)N1CCC(C)(N2CCC(N(Cc3ccccc3)c3ccc(Br)cc3)CC2)CC1
IC50 [1]: 2.3 nM
IC50 [2]: 15.6 nM
IC50 [12]: 1450 nM
IC50 [13]: 28 nM

Cc1cccc(C)c1C(=O)N1CCC(C)(N2CCC(Nc3ccc4ccn(C)c4c3)CC2)CC1
IC50 [1]: 91 nM
IC50 [2]: 1680 nM

Cc1cc(C)c(S(=O)(=O)N2CCC(C)(N3CCC(N(c4ccccc4)c4ccccc4)CC3)CC2)c(C)c1
IC50 [1]: 41 nM

CC1(N2CCC(N(c3ccccc3)c3ccccc3)CC2)CCN(C(=O)c2c[nH]c3ccccc23)CC1
IC50 [1]: 48 nM
IC50 [2]: 283 nM

Cc1nc(-c2ccncc2)nc(C)c1C(=O)N1CCC(C)(N2CCC(N(c3ccccc3)c3ccccc3)CC2)CC1
Cmax [4]: 73 ng/mL
AUG [6]: 513 ng·h/mL
MRT [7]: 5.8 h
bioavailability [9]: 57%
Tmax [16]: 0.5 h
IC50 [1]: 2.8 nM
IC50 [2]: 30 nM
IC50 [12]: 125 nM
IC50 [13]: 24.6 nM
IC50 [17]: 7.9 nM

Cc1nc(-c2ccccc2)nc(C)c1C(=O)N1CCC(C)(N2CCC(N(c3ccccc3)c3ccccc3)CC2)CC1
Cmax [3]: 12 ng/mL
AUG [5]: 115 ng/mL/h
bioavailability [9]: 0%
bioavailability [10]: 86%

Cc1ncnc(C)c1C(=O)N1CCC(C)(N2CCC(N(c3ccccc3)c3ccccc3)CC2)CC1
IC50 [18]: 28 nM
IC50 [13]: 8 nM

Cc1cccc(C)c1C(=O)N1CCC(C)(N2CCC(Nc3ccccc3)CC2)CC1
IC50 [1]: 100 nM

Cc1cccc(C)c1C(=O)N1CCC(C)(N2CCC(N(c3ccccc3)c3ccccc3)CC2)CC1
Cmax [3]: 81 ng/mL
AUG [6]: 664 ng·h/mL
MRT [19]: 6.9 h
bioavailability [9]: 0%
bioavailability [10]: 62%
Tmax [16]: 0.5 h
IC50 [12]: 250 nM
